ChEMBL document CHEMBL1149782, “Synthesis and antifungal activity of some new 3-hydroxy-2-(1-phenyl-3-aryl-4-pyrazolyl) chromones” (2008)

Legend:
Type in all cases: functional
[1] = system: Helminthosporium; experiment: Antifungal activity against Helminthosporium species at 100 ppm after 96 hrs
In short: (§1)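 Poisoned-food assay on potato dextrose agar (200 g potato per litre, boiled and filtered) with compound mixed into sterilized medium at final 100, 500 or 1000 ppm. Plates were centre-inoculated with mycelial discs from 7-day PDA cultures and incubated at 28 ± 1 °C. Colony diameter was measured at two right angles after 96 h. Inhibition = (C − T) × 100/C against compound-free control, mean of three replicates ± SD, two-way ANOVA.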

[2] = system: Helminthosporium; experiment: Antifungal activity against Helminthosporium species at 500 ppm after 96 hrs; in short: as §1
[3] = system: Helminthosporium; experiment: Antifungal activity against Helminthosporium species at 1000 ppm after 96 hrs; in short: as §1
[4] = system: Fusarium oxysporum; experiment: Antifungal activity against Fusarium oxysporum at 100 ppm after 96 hrs; in short: as §1
[5] = system: Fusarium oxysporum; experiment: Antifungal activity against Fusarium oxysporum at 500 ppm after 96 hrs; in short: as §1
[6] = system: Fusarium oxysporum; experiment: Antifungal activity against Fusarium oxysporum at 1000 ppm after 96 hrs; in short: as §1
[7] = system: Alternaria alternata; experiment: Antifungal activity against Alternaria alternata at 100 ppm after 96 hrs; in short: as §1
[8] = system: Alternaria alternata; experiment: Antifungal activity against Alternaria alternata at 500 ppm after 96 hrs; in short: as §1
[9] = system: Alternaria alternata; experiment: Antifungal activity against Alternaria alternata at 1000 ppm after 96 hrs; in short: as §1

Structure (SMILES)	inhibition at 100 ppm [1] [%]	inhibition at 500 ppm [2] [%]	inhibition at 1000 ppm [3] [%]	inhibition at 100 ppm [4] [%]	inhibition at 500 ppm [5] [%]	inhibition at 1000 ppm [6] [%]	inhibition at 100 ppm [7] [%]	inhibition at 500 ppm [8] [%]	inhibition at 1000 ppm [9] [%]
O=c1c(O)c(-c2cn(-c3ccccc3)nc2-c2ccc(Br)cc2)oc2ccccc12	39	39.2	39.2	34.2	35.7	41.4	25.4	29	34.5
COc1ccc(-c2nn(-c3ccccc3)cc2-c2oc3ccccc3c(=O)c2O)cc1	59.7	59.7	77.6	55.5	55.3	64.2	73.5	75.4	77.3
Cc1ccc(-c2nn(-c3ccccc3)cc2-c2oc3ccccc3c(=O)c2O)cc1	73.8	73.8	76.1	50	51.4	55.7	60	61.8	61.8
O=c1c(O)c(-c2cn(-c3ccccc3)nc2-c2ccc(Cl)cc2)oc2ccccc12	0	1.19	21.4	0	0	0	0	38.2	38.2
O=c1c(O)c(-c2cn(-c3ccccc3)nc2-c2ccc([N+](=O)[O-])cc2)oc2ccccc12	1.31	1.31	14.4	8.57	11.4	14.2	0	16.1	16.1
C[C@@H]1C[C@@H]([C@H](O)CC2CC(=O)NC(=O)C2)C(=O)[C@@H](C)C1 [CYCLOHEXIMIDE]	38.5	41.5	50	39.2	43.4	50.2	40.2	45.5	50.6
O=c1c(O)c(-c2cn(-c3ccccc3)nc2-c2ccc(F)cc2)oc2ccccc12	12.3	28.7	58.6	8.9	8.9	16	30.1	43.3	50.9
O=c1c(O)c(-c2cn(-c3ccccc3)nc2-c2ccccc2)oc2ccccc12	31	50.5	71.2	33.9	39.2	51.7	15	41.5	52.8
